Reference: ChEMBL document CHEMBL3813689, “Discovery of Potent Benzofuran-Derived Diapophytoene Desaturase (CrtN) Inhibitors with Enhanced Oral Bioavailability for the Treatment of Methicillin-Resistant Staphylococcus aureus (MRSA) Infections” (J Med Chem, 2016)

Columns and labels:
Trichophyton verrucosum = experiment: Antifungal activity against Trichophyton verrucosum measured after 7 days by serial dilution method; type: functional
Outline: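 Broth serial dilution MIC per NCCLS in RPMI 1640 buffered with 0.165 M MOPS; compounds in DMSO diluted in medium. Dermatophytes incubated at 28 °C, read at 7 days. MIC taken as lowest concentration giving ≥80% growth inhibition versus control (turbidity).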

Staphylococcus aureus [1] = experiment: Sensitization of methicillin-resistant Staphylococcus aureus USA400 MW2 to immune clearance in human whole blood assessed as bacterial survival at 1 uM measured after 24 hrs (reference value: 10.2%); type: functional
Staphylococcus aureus [2] = experiment: Sensitization of Staphylococcus aureus USA300 LAC to immune clearance in human whole blood assessed as bacterial survival at 1 uM measured after 24 hrs (reference value: 12.2%); type: functional
Staphylococcus aureus [3] = experiment: Sensitization of methicillin-resistant Staphylococcus aureus Mu50 to immune clearance in human whole blood assessed as bacterial survival at 1 uM measured after 24 hrs (reference value: 16.1%); type: functional
Staphylococcus aureus [4] = experiment: Sensitization of methicillin-resistant Staphylococcus aureus Mu50 to H2O2 assessed as bacterial survival at 1 uM measured after 24 hrs (reference value: 25.3%); type: functional; conditions: Mu50, 24 h
Staphylococcus aureus [5] = experiment: Inhibition of staphyloxanthin pigment formation in methicillin-resistant Staphylococcus aureus USA300 LAC after 48 hrs by spectrophotometric method; type: functional, organism-based
Outline: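 MRSA grown in 4 mL TSB with 40 µL compound (2-fold serial dilutions from 20 mM DMSO stock) at 37 °C for 48 h, triplicate. Cells washed twice in PBS, pigment extracted with methanol, OD450 measured; IC50 from dose-response fit.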

Staphylococcus aureus [6] = experiment: Suppression in survival of Staphylococcus aureus Newman at 0.2 mM measured after overnight incubation by spectrophotometric method; type: ADME, organism-based; conditions: 200 µM
Outline: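 Compound from 20 mM DMSO stock diluted in TSB to final 0.2 or 0.05 mM; DMSO growth controls; paraffin overlay. Overnight cultures inoculated to final OD600 ≈ 0.05; incubated at 37 °C overnight with OD600 read every 30 min.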

Staphylococcus aureus [7] = experiment: Sensitization of Staphylococcus aureus Newman to H2O2 assessed as reduction in bacterial survival at 1 uM measured after 24 hrs relative to control; type: functional
Outline: (§1)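 Strains grown 24 h in TSB with or without inhibitor, washed twice in PBS, then diluted to 4 × 10^6 CFU per 250 µL reaction. H2O2 added to a final 1.5%. Tubes sealed and held 30 min at 37 °C. Reaction stopped with 1000 U/mL catalase. Survivors counted as CFU by serial dilution on TSA plates and compared with untreated (mock) bacteria.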

Staphylococcus aureus [8] = experiment: Sensitization of methicillin-resistant Staphylococcus aureus Mu50 to H2O2 assessed as reduction in bacterial survival at 1 uM measured after 24 hrs relative to control; type: functional; outline: as §1
[9] = Total plasma clearance in Sprague-Dawley rat at 5 mg/kg, iv administered as single dose; type: ADME, organism-based
Outline: (§2)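 Male SD rats, 3 per group, single iv 5 mg/kg or oral 10 mg/kg. Blood sampled 0.083 (iv only), 0.25, 0.5, 1, 2, 4, 6, 8, 24 h postdose; plasma separated at 4 °C, stored −80 °C, analysed within 1 week. Parameters from plasma concentration-time data; F from dose-normalized AUC, oral vs iv.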

[10] = Terminal half life in Sprague-Dawley rat at 5 mg/kg, iv administered as single dose; type: ADME, organism-based; conditions: in vivo, read-out: beta t1/2 (converted); outline: as §2

CN(C/C=C/c1ccc(C(F)(F)F)cc1)Cc1cccc2ccoc12.Cl
MIC80 (lowest concentration giving ≥80% growth inhibition) (Trichophyton verrucosum): >64 µg/mL
survival at 1 µM (Staphylococcus aureus [1]): 1.3%
survival at 1 µM (Staphylococcus aureus [2]): 1.2%
survival at 1 µM (Staphylococcus aureus [3]): 3%
survival at 1 µM (Staphylococcus aureus [4]): 4.3%
IC50 (Staphylococcus aureus [5]): 3.39 nM
Activity (Staphylococcus aureus [6]): Non-toxic
fold change (FC) (Staphylococcus aureus [7]): 30
fold change (FC) (Staphylococcus aureus [8]): 6
clearance [9]: 54.3 mL/min/kg
half-life [10]: 8.23 h
